Data published in PMC2911241 (Letters in drug design & discovery, 2010).

Experiments:
[1] = tested on: human chronic myelogenous K562 leukemia cells; test: Cell proliferation analysis, K562 cells; assay type: cell-based; details: for IC50: Homo sapiens, K562, 24 h, read-out: IC50 K562
Outline: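 K562 cells grown in RPMI 1640 with 10% FCS, 2 mM L-glutamine, […] and penicillin/streptomycin at 37°C, 5% CO2. DMSO stocks (1 mg/mL) diluted in medium. Cells (1×10^4/well) exposed to increasing concentrations for 24 h at 37°C, then counted electronically. IC50 is 50% growth inhibition vs untreated controls. Duplicate cultures per concentration, repeated experiments, mean ± SE.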

[2] = tested on: murine lymphocytic L1210 leukemia cells; test: Cell proliferation analysis, L1210 cells; assay type: cell-based; details: for IC50: Mus musculus, L1210, 24 h, read-out: IC50 L1210
Outline: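 Murine L1210 cells maintained at 1×10^6 cells/mL in RPMI 1640 with 10% FCS, 2 mM L-glutamine, […] and penicillin/streptomycin (37 °C, 5% CO2). DMSO stocks (1 mg/mL) diluted in medium. 1×10^4 cells/well exposed to increasing concentrations for 24 h at 37 °C; cell number/mL counted on a Coulter counter. IC50 relative to untreated controls, duplicate cultures per concentration, mean ± SE of ≥3 independent experiments.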

[3] = tested on: tubulin; test: Inhibition of [3H]colchicine binding to tubulin; details: combretastatin A-4 at 1 μM; generally observed
Outline: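 Purified tubulin incubated with [3H]colchicine and test compound for 10 min at 37 °C. Read-out is percent inhibition of radiolabelled colchicine binding. Combretastatin A-4 served as reference at 1 μM.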

Structure (SMILES) | IC50 [1] [nM] | IC50 [2] [nM] | other results
COc1cc(C(=O)c2sc3ccccc3c2NC(C)=O)cc(OC)c1OC [Compound 3q, N-[2-(3,4,5-Trimethoxybenzoyl)-1-benzothien-3-yl] acetamide] | 630 ± 40 | – | –
COc1cc(C(=O)c2sc3c(C)cccc3c2NC(C)=O)cc(OC)c1OC [Compound 3y, N-[7-Methyl-2-(3,4,5-trimethoxybenzoyl)-1-benzothien-3-yl]acetamide] | 32 | – | –
COc1cc(C(=O)c2oc3ccccc3c2NC(=O)CBr)cc(OC)c1OC [Compound 3c, 2-Bromo-N-[2-(3,4,5-trimethoxybenzoyl)-1-benzofuran-3-yl]acetamide] | 12800 ± 510 | 4560 ± 640 | –
COc1cc(C(=O)c2sc3ccccc3c2NC(=O)CCl)cc(OC)c1OC [Compound 3r, 2-Chloro-N-[2-(3,4,5-trimethoxybenzoyl)-1-benzothien-3-yl]acetamide] | 600 ± 20 | – | –
COc1ccc2oc(C(=O)c3cc(OC)c(OC)c(OC)c3)c(NC(=O)CBr)c2c1 [Compound 3g, 2-Bromo-N-[5-methoxy-2-(3,4,5-trimethoxybenzoyl)-1-benzofuran-3-yl]acetamide] | 53400 ± 2600 | – | –
COc1ccc2oc(C(=O)c3cc(OC)c(OC)c(OC)c3)c(NC(=O)CI)c2c1 [Compound 3h, 2-Iodo-N-[5-methoxy-2-(3,4,5-trimethoxybenzoyl)-1-benzofuran-3-yl]acetamide] | 49200 ± 1800 | 520 ± 30 | –
COc1cc(C(=O)c2sc3c(C)cccc3c2NC(=O)CCl)cc(OC)c1OC [Compound 3z, 2-Chloro-N-[7-methyl-2-(3,4,5-trimethoxybenzoyl)-1-benzothien-3-yl]acetamide] | 40 ± 20 | 50 | –
C=C(Br)C(=O)Nc1c(C(=O)c2cc(OC)c(OC)c(OC)c2)oc2c(OC)cccc12 [Compound 5d, 2-Bromo-N-[7-methoxy-2-(3,4,5-trimethoxybenzoyl)-1-benzofuran-3-yl]acrylamide] | 55900 ± 4600 | 26800 ± 3200 | –
COc1cc(C(=O)c2sc3cc(C)ccc3c2NC(C)=O)cc(OC)c1OC [Compound 3u, N-[6-Methyl-2-(3,4,5-trimethoxybenzoyl)-1-benzothien-3-yl]acetamide] | 700 ± 10 | – | –
COc1cc(C(=O)c2sc3ccccc3c2NC(=O)CI)cc(OC)c1OC [Compound 3t, 2-Iodo-N-[2-(3,4,5-trimethoxybenzoyl)-1-benzothien-3-yl]acetamide] | 760 ± 20 | 580 ± 90 | –
C=C(Br)C(=O)Nc1c(C(=O)c2cc(OC)c(OC)c(OC)c2)oc2ccccc12 [Compound 5a, 2-Bromo-N-[2-(3,4,5-trimethoxybenzoyl)-1-benzofuran-3-yl]acrylamide] | 5100 ± 70 | 530 | fold more active than amino counterpart 2a ([2]; against L1210 cells): 60 fold
COc1cc(C(=O)c2sc3cc(C)ccc3c2NC(=O)CCl)cc(OC)c1OC [Compound 3v, 2-Chloro-N-[6-methyl-2-(3,4,5-trimethoxybenzoyl)-1-benzothien-3-yl]acetamide] | 80 | – | –
COc1cc(C(=O)c2sc3cc(C)ccc3c2NC(=O)CBr)cc(OC)c1OC [Compound 3w, 2-Bromo-N-[6-methyl-2-(3,4,5-trimethoxybenzoyl)-1-benzothien-3-yl]acetamide] | 500 ± 80 | – | –
COc1cc(C(=O)c2oc3c(OC)cccc3c2NC(C)=O)cc(OC)c1OC [Compound 3m, N-[7-Methoxy-2-(3,4,5-trimethoxybenzoyl)-1-benzofuran-3-yl]acetamide] | 48100 ± 2600 | – | –
COc1cc(C(=O)c2oc3c(OC)cccc3c2NC(=O)CCl)cc(OC)c1OC [Compound 3n, 2-Chloro-N-[7-methoxy-2-(3,4,5-trimethoxybenzoyl)-1-benzofuran-3-yl]acetamide] | 82700 ± 5600 | – | –
COc1cc(C(=O)c2oc3ccccc3c2NC(=O)CCl)cc(OC)c1OC [Compound 3b, 2-Chloro-N-[2-(3,4,5-trimethoxybenzoyl)-1-benzofuran-3-yl]acetamide] | 45800 ± 1500 | – | –
COc1ccc(/C=C\c2cc(OC)c(OC)c(OC)c2)cc1O [combretastatin A-4, reference compound] | – | – | Inhibition of colchicine binding [3]: 85–90%
COc1cc(C(=O)c2sc3ccccc3c2NC(=O)CBr)cc(OC)c1OC [Compound 3s, 2-Bromo-N-[2-(3,4,5-trimethoxybenzoyl)-1-benzothien-3-yl]acetamide] | 610 ± 40 | 500 ± 10 | –
COc1cc(C(=O)c2sc3cc(C)ccc3c2NC(=O)CO[N+](=O)[O-])cc(OC)c1OC [Compound 4c, 2-{[6-Methyl-2-(3,4,5-trimethoxybenzoyl)-1-benzothien-3-yl]amino}-2-oxoethyl nitrate] | 30 ± 20 | 280 ± 30 | fold increase in potency relative to 4b ([1]; against K562 cells): 20 fold
COc1cc(C(=O)c2oc3c(OC)cccc3c2NC(=O)CBr)cc(OC)c1OC [Compound 3o, 2-Bromo-N-[7-methoxy-2-(3,4,5-trimethoxybenzoyl)-1-benzofuran-3-yl]acetamide] | > 100000 | – | –
COc1cc(C(=O)c2oc3c(OC)cccc3c2NC(=O)CI)cc(OC)c1OC [Compound 3p, 2-Iodo-N-[7-methoxy-2-(3,4,5-trimethoxybenzoyl)-1-benzofuran-3-yl]acetamide] | 6960 ± 1120 | 42800 ± 3770 | –
COc1cc(C(=O)c2oc3ccccc3c2NC(C)=O)cc(OC)c1OC [Compound 3a, N-[2-(3,4,5-Trimethoxybenzoyl)-1-benzofuran-3-yl]acetamide] | > 100000 | – | –
COc1cc(C(=O)c2sc3c(C)cccc3c2NC(=O)CI)cc(OC)c1OC [Compound 3ab, 2-Iodo-N-[7-methyl-2-(3,4,5-trimethoxybenzoyl)-1-benzothien-3-yl]acetamide] | 550 ± 10 | – | –
COc1cc(C(=O)c2sc3cc(C)ccc3c2NC(=O)CI)cc(OC)c1OC [Compound 3x, 2-Iodo-N-[6-methyl-2-(3,4,5-trimethoxybenzoyl)-1-benzothien-3-yl]acetamide] | 610 ± 10 | 440 ± 70 | –
COc1ccc2oc(C(=O)c3cc(OC)c(OC)c(OC)c3)c(NC(=O)CCl)c2c1 [Compound 3f, 2-Chloro-N-[5-methoxy-2-(3,4,5-trimethoxy-benzoyl)-1-benzofuran-3-yl]acetamide] | 60900 ± 2400 | – | –
COc1cc(C(=O)c2sc3c(C)cccc3c2NC(=O)CBr)cc(OC)c1OC [Compound 3aa, 2-Bromo-N-[7-methyl-2-(3,4,5-trimethoxybenzoyl)-1-benzothien-3-yl]acetamide] | 490 ± 80 | – | –
COc1cc(C(=O)c2oc3ccccc3c2NC(=O)CI)cc(OC)c1OC [Compound 3d, 2-Iodo-N-[2-(3,4,5-trimethoxybenzoyl)-1-benzofuran-3-yl]acetamide] | 2210 ± 90 | – | fold more potent than the bromine 3c ([1]; antiproliferative activity, K562 and L1210 cells): 6 fold
C=C(Br)C(=O)Nc1c(C(=O)c2cc(OC)c(OC)c(OC)c2)sc2cc(C)ccc12 [Compound 5f, 2-Bromo-N-[6-methyl-2-(3,4,5-trimethoxybenzoyl)-1-benzothien-3-yl]acrylamide] | 940 ± 60 | 59 | –
COc1ccc2oc(C(=O)c3cc(OC)c(OC)c(OC)c3)c(NC(C)=O)c2c1 [Compound 3e, N-[5-Methoxy-2-(3,4,5-trimethoxybenzoyl)-1-benzofuran-3-yl]acetamide] | 58100 ± 1300 | – | –

Now from value to compound, other results behind:

IC50 [1] [nM] | Structure (SMILES) | IC50 [2] [nM] | other results
550 ± 50 | COc1cc(C(=O)c2sc3ccccc3c2NC(=O)CO[N+](=O)[O-])cc(OC)c1OC [Compound 4b, 2-Oxo-2-{[2-(3,4,5-trimethoxybenzoyl)-1-benzothien-3-yl]amino}ethyl nitrate] | – | –
50 ± 10 | COc1cc(C(=O)c2sc3c(C)cccc3c2NC(=O)CO[N+](=O)[O-])cc(OC)c1OC [Compound 4d, 2-{[7-Methyl-2-(3,4,5-trimethoxybenzoyl)-1-benzothien-3-yl]amino}-2-oxoethyl nitrate] | – | fold more potent than 4c ([2]; against L1210 cells): about 5 fold
25900 ± 2300 | C=C(Br)C(=O)Nc1c(C(=O)c2cc(OC)c(OC)c(OC)c2)oc2cc(OC)ccc12 [Compound 5c, 2-Bromo-N-[6-methoxy-2-(3,4,5-trimethoxybenzoyl)-1-benzofuran-3-yl]acrylamide] | – | –
490 ± 30 | C=C(Br)C(=O)Nc1c(C(=O)c2cc(OC)c(OC)c(OC)c2)sc2c(C)cccc12 [Compound 5g, 2-Bromo-N-[7-methyl-2-(3,4,5-trimethoxybenzoyl)-1-benzothien-3-yl]acrylamide] | – | –
> 100000 | C=C(Br)C(=O)Nc1c(C(=O)c2cc(OC)c(OC)c(OC)c2)oc2ccc(OC)cc12 [Compound 5b, 2-Bromo-N-[5-methoxy-2-(3,4,5-trimethoxybenzoyl)-1-benzofuran-3-yl]acrylamide] | – | –
31400 ± 1000 | COc1cc(C(=O)c2oc3ccccc3c2NC(=O)CO[N+](=O)[O-])cc(OC)c1OC [Compound 4a, 2-Oxo-2-{[2-(3,4,5-trimethoxybenzoyl)-1-benzofuran-3-yl]amino}ethyl nitrate] | – | –
580 ± 30 | C=C(Br)C(=O)Nc1c(C(=O)c2cc(OC)c(OC)c(OC)c2)sc2ccccc12 [Compound 5e, 2-Bromo-N-[2-(3,4,5-trimethoxybenzoyl)-1-benzothien-3-yl]acrylamide] | – | –
